{
  "source": "ChEMBL document CHEMBL4725355",
  "about": "“Design, Synthesis, and Preclinical Evaluation of 3-Methyl-6-(5-thiophenyl)-1,3-dihydro-imidazo[4,5-b]pyridin-2-ones as Selective GluN2B Negative Allosteric Modulators for the Treatment of Mood Disorders” (J Med Chem, 2020)",
  "key": {"[1]": {"assay": "Ratio of Cmax in Sprague-Dawley rat at 500 mg/kg/day, po administered as nanosuspension measured for 14 days to EC70 for ex vivo receptor occupancy at GluN2B in po dosed Sprague-Dawley rat assessed as 3-[3H] 1-(azetidin-1-yl)-2-[6-(4-fluoro-3-methyl-phenyl)pyrrolo[3,2-b]pyridin-1-yl]-ethanone labelling", "format": "ADME, organism-based", "details": "336 h"}, "[2]": {"assay": "Toxicity in Sprague-Dawley rat up to 500 mg/kg/day, po administered as nanosuspension measured for 14 days", "format": "organism-based", "details": "in vivo, 336 h, time 14 day", "summary_of_the_method": "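Repeated daily oral dosing of a nanosuspension to rats for 14 days, with 500 mg/kg/day as the high dose. Clinical observations were recorded, and animals were moved to individual caging on Day 6.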"}, "[3]": {"assay": "AUC (0 to 24 hrs) in Sprague-Dawley rat at 500 mg/kg/day, po administered as nanosuspension measured for 14 days measured post last dose by LC-MS/MS analysis", "format": "ADME, organism-based", "design": "route oral, dose 500 mg/kg/day, time 14 day", "details": "in vivo", "summary_of_the_method": "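Repeated daily oral dosing of the nanosuspension to rats for 14 days, up to 500 mg/kg/day.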"}, "[4]": {"assay": "Tmax in Sprague-Dawley rat at 1000 mg/kg, po administered via gavage after 24 hrs using HPMC formulation by LC-MS/MS analysis", "format": "ADME, organism-based", "details": "in vivo", "summary_of_the_method": "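Single oral gavage of a 5% HPMC suspension at 125, 250, 500 or 1000 mg/kg to male Sprague Dawley rats, 3 per group. Plasma was sampled at 6 time points from 0.5 to 24 h.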"}, "[5]": {"assay": "Solubility of compound in phosphate buffer at pH 7 measured after 3 days", "format": "physicochemical", "details": "time 3 day", "summary_of_the_method": "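Solubility in aqueous buffer at pH 2 and pH 7, and in simulated gastric and intestinal fluids.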"}, "[6]": {"assay": "Ratio of Cmax in Sprague-Dawley rat at 100 mg/kg, po administered via gavage after 24 hrs using nanosuspension formulation by LC-MS/MS analysis to EC70 for ex vivo receptor occupancy at GluN2B in po dosed Sprague-Dawley rat assessed as 3-[3H] 1-(azetidin-1-yl)-2-[6-(4-fluoro-3-methyl-phenyl)pyrrolo[3,2-b]pyridin-1-yl]-ethanone labelling", "format": "ADME, organism-based"}, "[7]": {"assay": "Tmax in Sprague-Dawley rat at 2.5 mg/kg, po by LC-MS/MS analysis", "format": "ADME, organism-based", "details": "in vivo"}, "[8]": {"assay": "Efflux ratio of apparent permeability across basolateral to apical side over apical to basolateral side in MDCK-MDR1 cells at 5 uM measured after 60 mins by LC-MS/MS analysis", "format": "ADME, cell-based, Canis lupus familiaris", "details": "dog", "summary_of_the_method": "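MDCK-MDR1 cells, passages 6-30, seeded at 3.4×10^5 cells/cm² and cultured 3 days. Test compound at 5 µM final (1% DMSO) in HBSS, pH 7.4, applied to the donor side. A→B and B→A runs at 37 °C for 60 min, in duplicate, quantified by LC/MS/MS. Efflux ratio taken as B-A/A-B; monolayer integrity checked by lucifer yellow.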"}, "[9]": {"assay": "Intrinsic clearance in rat liver microsomes at 1 uM after 5 to 60 mins in presence of NADPH by LC-MS/MS analysis", "format": "ADME, Microsome", "details": "time 5-60 min, read-out: CLH"}, "[10]": {"assay": "Displacement of 3-[3H] 1-(azetidin-1-yl)-2-[6-(4-fluoro-3-methyl-phenyl)pyrrolo[3,2-b]pyridin-1-yl]ethanone from GluN1a/GluN2B receptor in rat cortex membranes measured after 2 hrs by liquid scintillation counting method", "format": "cell membranes", "summary_of_the_method": "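Rat adult cortex was homogenized in 50 mM Tris pH 7.4, and membranes were washed by centrifugation. Membranes were incubated with the [3H] pyrrolopyridine tracer and test compound for 2 h at room temperature with shaking. Non-specific binding was defined with 10 µM CP-101,606. Bound tracer was separated by filtration on PEI-soaked GF/B filters and counted by liquid scintillation. Ki was obtained from a competition fit using tracer Kd; three independent runs in duplicate.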"}, "[11]": {"assay": "Ex vivo receptor occupancy at GluN2B in Sprague-Dawley rat assessed as 3-[3H] 1-(azetidin-1-yl)-2-[6-(4-fluoro-3-methyl-phenyl)pyrrolo[3,2-b]pyridin-1-yl]-ethanone labelling at 3 mg/kg, po measured after 2 hrs by autoradiography", "format": "functional", "summary_of_the_method": "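Rats dosed orally at 3 mg/kg in 20% HP-β-CD; brains taken at 0.5, 2 and 6 h. Ex vivo autoradiography of brain slices with the ³H pyrrolo[3,2-b]pyridine GluN2B tracer. Labelling expressed relative to matching brain areas of vehicle-treated animals; n=2, ± SEM.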"}, "[12]": {"assay": "Half life in monkey at 0.1 mg/kg, iv by LC-MS/MS analysis", "format": "ADME, organism-based, Macaca mulatta", "details": "rhesus monkey, in vivo"}, "[13]": {"assay": "Clearance in Sprague-Dawley rat at 0.5 mg/kg, iv using 1:1 PEG-400/water formulation by LC-MS/MS analysis", "format": "ADME, organism-based", "details": "in vivo", "summary_of_the_method": "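Rat IV/PO PK at 0.5 mg/kg IV and 2.5 mg/kg PO, dosed in 1:1 PEG400/water, n=3.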"}, "[14]": {"assay": "Cmax in Sprague-Dawley rat at 100 mg/kg, po administered via gavage after 24 hrs using nanosuspension formulation by LC-MS/MS analysis", "format": "ADME, organism-based", "design": "route oral, dose 100 mg/kg, time 24 hrs", "details": "in vivo", "summary_of_the_method": "(§1)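 Single oral gavage dose to male Sprague Dawley rats, 3 per dose level. Vehicles were a standard suspension in 5% HPMC (125, 250, 500 or 1000 mg/kg) or a nanosuspension (API:polymer 4:1), with stock diluted in vehicle on the day of dosing (100, 250 or 500 mg/kg). Blood was sampled at time points from 0.5 to 24 h.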"}, "[15]": {"assay": "Volume of distribution at steady state in monkey at 0.1 mg/kg, iv by LC-MS/MS analysis", "format": "ADME, organism-based, Macaca mulatta", "details": "rhesus monkey, in vivo, read-out: Vdss"}, "[16]": {"assay": "Half life in Sprague-Dawley rat at 0.5 mg/kg, iv by LC-MS/MS analysis", "format": "ADME, organism-based", "details": "in vivo"}, "[17]": {"assay": "Metabolic stability in rat liver microsomes assessed as extraction ratio at 1 uM after 5 to 60 mins in presence of NADPH by LC-MS/MS analysis", "format": "ADME, Microsome", "details": "time 5-60 min, read-out: ERH", "summary_of_the_method": "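Human and rat liver microsomes, run in duplicate; stability reported as microsomal extraction ratio.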"}, "[18]": {"assay": "AUC (0 to 24 hrs) in Sprague-Dawley rat at 125 mg/kg, po administered via gavage after 24 hrs using HPMC formulation by LC-MS/MS analysis", "format": "ADME, organism-based", "design": "route oral, dose 125 mg/kg, time <=24", "details": "in vivo", "summary_of_the_method": "as §1"}, "[19]": {"assay": "Cmax in mouse at 2.5 mg/kg, po by LC-MS/MS analysis", "format": "ADME, organism-based", "design": "route oral, dose 2.5 mg/kg", "details": "in vivo"}, "[20]": {"assay": "Drug level in Sprague-Dawley rat brain cerebellum at 0.03 mg/kg, iv after 5 min by LC-MS/MS analysis", "format": "ADME, organism-based", "details": "read-out: Drug uptake", "summary_of_the_method": "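Single i.v. dose of 0.03 mg/kg in 50% (w/v) PEG/water, pH 7.4; rats n=3 per group, killed at 5, 10, 30, 60 and 120 min. Cerebellum, cortex, striatum and hippocampus dissected, weighed and homogenized; drug quantified by LC-MS/MS and normalized to tissue weight. P<0.05 taken as significant versus cerebellum.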"}, "[21]": {"assay": "AUC (infinity) in mouse at 2.5 mg/kg, po by LC-MS/MS analysis", "format": "ADME, organism-based", "design": "route oral, time infinity, dose 2.5 mg/kg", "details": "in vivo"}, "[22]": {"assay": "Oral bioavailability in mouse at 2.5 mg/kg by LC-MS/MS analysis", "format": "ADME, organism-based", "details": "in vivo"}, "[23]": {"assay": "AUC (infinity) in Sprague-Dawley rat at 2.5 mg/kg, po by LC-MS/MS analysis", "format": "ADME, organism-based", "design": "time infinity, route oral, dose 2.5 mg/kg", "details": "in vivo", "summary_of_the_method": "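Rat PK with IV and PO dosing, n=3. The usual doses were 0.5 mg/kg IV and 2.5 mg/kg PO in 20% HP-β-CD. One compound was instead given at 0.1 mg/kg IV and 0.5 mg/kg PO.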"}},
  "data": [
    {"molecule": "Cn1c(=O)n(CC(=O)N2CCC2)c2cc(-c3ccc(C(F)(F)F)s3)cnc21", "values": [
      {"measurement": "Ratio", "setting": "[1]", "value": 31},
      {"measurement": "Activity", "setting": "[2]", "value": "Non-Toxic"},
      {"measurement": "AUC at 336 h", "setting": "[3]", "value": 222, "unit": "µg·h/mL"},
      {"measurement": "Tmax", "setting": "[4]", "value": 2.3, "unit": "h"},
      {"measurement": "solubility at 72 h", "setting": "[5]", "value": "< 4", "unit": "µM"},
      {"measurement": "Ratio", "setting": "[6]", "value": 13},
      {"measurement": "Tmax", "setting": "[7]", "value": 1.3, "unit": "h"},
      {"measurement": "efflux ratio at 1 h, 5 µM", "setting": "[8]", "value": 2.1},
      {"measurement": "microsomal CLint at 1 µM", "setting": "[9]", "value": 26.3, "unit": "µL/min/mg"},
      {"measurement": "Ki", "setting": "[10]", "value": 16, "unit": "nM"},
      {"measurement": "Occ", "setting": "[11]", "value": 76, "unit": "%"},
      {"measurement": "half-life", "setting": "[12]", "value": 66, "unit": "min"},
      {"measurement": "clearance", "setting": "[13]", "value": 30, "unit": "mL/min/kg"},
      {"measurement": "Cmax", "setting": "[14]", "value": 9000, "unit": "ng/mL"},
      {"measurement": "Vd", "setting": "[15]", "value": 0.8, "unit": "L/kg"},
      {"measurement": "half-life", "setting": "[16]", "value": 48, "unit": "min"},
      {"measurement": "hepatic extraction ratio at 1 µM", "setting": "[17]", "value": "< 0.17"},
      {"measurement": "AUC(0-t)", "setting": "[18]", "value": 22800, "unit": "ng·h/mL"},
      {"measurement": "Cmax", "setting": "[19]", "value": 413, "unit": "ng/mL"},
      {"measurement": "concentration at 5 min", "setting": "[20]", "value": 19.3, "unit": "ng/mL"},
      {"measurement": "AUC(0-inf)", "setting": "[21]", "value": 539, "unit": "ng·h/mL"},
      {"measurement": "bioavailability", "setting": "[22]", "value": 69, "unit": "%"},
      {"measurement": "AUC(0-inf)", "setting": "[23]", "value": 1830, "unit": "ng·h/mL"}
    ]}
  ]
}
